Data reported in ChEMBL document CHEMBL1121617, “Antihypertensive ureidopiperidines” (1980).

Tests used:
[1] = tested on: Rattus norvegicus; experiment: The percent fall in systolic blood pressure at 1.5 / 4 hr after peroral administration of 50 mg/kg in DOCA/saline hypertensive rats at 2 hr; Non significant; format: functional, organism-based; design: dose 50 mg/kg; details: Artery, at 50 mg/kg
[2] = tested on: Rattus norvegicus; experiment: The percent fall in systolic blood pressure at 1.5 / 4 hr after peroral administration of 50 mg/kg in DOCA/saline hypertensive rats at 24 hr; Non significant; format: functional, organism-based; design: dose 50 mg/kg; details: Artery, at 50 mg/kg
[3] = tested on: Rattus norvegicus; experiment: Percent fall in systolic blood pressure at 1.5 / 4 hr after peroral administration of 50 mg/kg in DOCA/saline hypertensive rats at 6 h; Non significant; format: functional, organism-based; design: dose 50 mg/kg; details: Artery, at 50 mg/kg
[4] = tested on: Rattus norvegicus; experiment: Starting systolic blood pressure at dose of 50 mg/kg in rat; format: functional, Artery
Method in brief: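 Mean systolic blood pressure before dosing for each group of four DOCA/saline hypertensive rats given 50 mg/kg orally. It indicates how far hypertension was established.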

[5] = tested on: Rattus norvegicus; experiment: The percent fall in systolic blood pressure at 1.5 / 4 h after peroral administration of 50 mg/kg in DOCA/saline hypertensive rats at 2 hr; format: functional, Artery; details: route oral

O=C(NC(=O)c1ccccc1)NC1CCN(CCc2ccccc2)CC1
Fall [1]: Not significant | Fall [2]: Not significant | Fall [3]: Not significant | SP [4]: 180 mmHg

COc1ccccc1OCC(O)CN1CCC(NC(=O)NC(=O)c2ccccc2)CC1 (stereo not drawn)
Fall [5]: 17% | Fall [2]: Not significant | Fall [3]: Not significant | SP [4]: 189 mmHg

O=C(NC(=O)c1ccccc1)NC1CCN(CC(O)C2COc3ccccc3O2)CC1 (stereo in doubt; 28) [listing 1 of 2 here]
SP ([4]; 50 mg/kg): 174 mmHg

O=C(NC(=O)c1ccccc1)NC1CCN(CC(O)C2COc3ccccc3O2)CC1 (stereo in doubt; 29) [listing 1 of 2 here]
SP ([4]; 50 mg/kg): 178 mmHg

O=C(NC(=O)c1cccs1)NC1CCN(CCCC(=O)c2ccccc2)CC1
Fall [5]: 30% | Fall [2]: Not significant | Fall [3]: Not significant | SP [4]: 190 mmHg

O=C(NC(=O)c1ccccc1)NC1CCN(CC(=O)c2ccccc2)CC1
Fall [5]: -23% | Fall [2]: Not significant | Fall [3]: Not significant | SP [4]: 166 mmHg

O=C(Nc1ccccc1)NC1CCN(CC(O)C2COc3ccccc3O2)CC1 (stereo in doubt; 30) [listing 1 of 2 here]
Fall [1]: Not significant | Fall [2]: Not significant | Fall [3]: Not significant

CN(C(=O)NC(=O)c1ccccc1)C1CCN(CCc2c[nH]c3ccccc23)CC1
Fall [5]: 40% | Fall [2]: Not significant | Fall [3]: Not significant | SP [4]: 186 mmHg

O=C(NC(=O)c1ccccc1)NC1CCN(CC(O)c2ccccc2)CC1 (stereo not drawn)
Fall [5]: 21% | Fall [2]: Not significant | Fall [3]: Not significant | SP [4]: 182 mmHg

N/C(S)=N/C1CCN(CCc2c[nH]c3ccccc23)CC1
Fall [5]: 20% | Fall [2]: Not significant | Fall [3]: Not significant | SP [4]: 189 mmHg

O=C(NC(=O)c1ccc(F)cc1)NC1CCN(CC(O)C2COc3ccccc3O2)CC1 (stereo not drawn)
Fall [5]: 17% | Fall [2]: Not significant | Fall [3]: Not significant | SP [4]: 183 mmHg

O=C(Nc1ccccc1)NC1CCN(CC(O)C2COc3ccccc3O2)CC1 (stereo in doubt; 31) [listing 1 of 2 here]
Fall [2]: Not significant | Fall [3]: Not significant

O=C(Nc1ccccc1)NC1CCN(CC(O)C2COc3ccccc3O2)CC1 (stereo in doubt; 30) [listing 2 of 2 here]
SP ([4]; 50 mg/kg): 182 mmHg

COc1ccc(NC(=O)NC2CCN(CC(O)C3COc4ccccc4O3)CC2)cc1 (stereo not drawn)
Fall [5]: 17% | Fall [2]: Not significant | Fall [3]: Not significant | SP [4]: 190 mmHg

O=C(NC(=O)c1ccccc1)NC1CCN(CC(O)C2COc3ccccc3O2)CC1 (stereo in doubt; 29) [listing 2 of 2 here]
Fall [1]: Not significant | Fall [2]: Not significant | Fall [3]: Not significant

O=C(NC1CCCCC1)NC1CCN(CCc2c[nH]c3ccccc23)CC1
Fall [5]: 15% | Fall [2]: Not significant | Fall [3]: Not significant | SP [4]: 176 mmHg

OC(CN1CCC(/N=C(\S)Nc2ccccc2)CC1)C1COc2ccccc2O1 (stereo not drawn)
Fall [5]: 26% | Fall [2]: Not significant | Fall [3]: Not significant | SP [4]: 182 mmHg

O=C(NC1CCCCC1)NC1CCN(CC(O)C2COc3ccccc3O2)CC1 (stereo not drawn)
Fall [5]: 26% | Fall [2]: Not significant | Fall [3]: Not significant | SP [4]: 172 mmHg

O=C(Nc1ccccc1)NC1CCN(CC(O)C2COc3ccccc3O2)CC1 (stereo in doubt; 31) [listing 2 of 2 here]
Fall [5]: 35% | SP ([4]; 50 mg/kg): 171 mmHg

O=C(NC(=O)c1ccccc1)NC1CCN(CCCC(=O)c2c[nH]c3ccccc23)CC1
Fall [5]: 16% | Fall [2]: Not significant | Fall [3]: Not significant | SP [4]: 187 mmHg

O=C(NC(=O)c1ccccc1)NC1CCN(CC(O)C2COc3ccccc3O2)CC1 (stereo in doubt; 28) [listing 2 of 2 here]
Fall [1]: Not significant | Fall [2]: Not significant | Fall [3]: Not significant
